Laboratory results reported in ChEMBL document CHEMBL4325839, “Design, synthesis and biological evaluations of quaternization harman analogues as potential antibacterial agents” (Eur J Med Chem, 2018).
In brackets after ≈: the same amount, converted by molar mass. Activity calls are given as the source filed them. The rule behind the calls is not given here.

Columns and labels:
Staphylococcus aureus [1] = experiment: Antibacterial activity against methicillin-resistant Staphylococcus aureus after 48 hrs by broth microtube dilution method; assay type: functional
Staphylococcus aureus [2] = experiment: Antibacterial activity against Staphylococcus aureus CGMCC 1.8721 after 12 to 14 hrs by double dilution method; assay type: functional
[3] = Cytotoxicity against […] MARC145 cells assessed as cell viability at 8 ug/ml by MTT assay; assay type: cell-based; conditions: chlorocebus aethiops, read-out: Activity
[4] = Cytotoxicity against human L02 cells assessed as cell viability at 8 ug/ml by MTT assay; assay type: cell-based; conditions: read-out: Activity
Summary of the method: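 MTT viability assay on normal cells (MARC 145 monkey kidney, L02 human hepatocyte) exposed to 8 µg/mL; MTT in PBS then 4 h at 37 °C, 5% CO2; formazan dissolved in DMSO with 15 min shaking; absorbance at 540 nm; viability = treated/untreated absorbance × 100%.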

Bacillus subtilis = experiment: Antibacterial activity against Bacillus subtilis 769 after 12 to 14 hrs by double dilution method; assay type: functional
Bacillus cereus = experiment: Antibacterial activity against Bacillus cereus CGMCC 1.1846 after 12 to 14 hrs by double dilution method; assay type: functional
Ralstonia solanacearum [5] = experiment: Antibacterial activity against Ralstonia solanacearum CGMCC 1.12711 measured after 12 to 14 hrs by double dilution method; assay type: functional
Summary of the method: (§1)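 Broth double-dilution MIC per NCCLS. Bacteria at 1×10^6 CFU/mL in Luria-Bertani medium. Compounds dissolved in DMSO as stock, then diluted in medium to 200, 100, 50, 25, 12.5, 6.25 and 3.125 nmol/mL (DMSO <0.5%); some also tested at 256–1 µg/mL. Incubated at 37 °C for 12–14 h. MIC read as lowest concentration giving visible growth inhibition.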

Escherichia coli = experiment: Antibacterial activity against Escherichia coli CGMCC 1.1636 after 12 to 14 hrs by double dilution method; assay type: functional
Staphylococcus aureus [6] = experiment: Antibacterial activity against methicillin-resistant Staphylococcus aureus ATCC 43300 after 12 to 14 hrs by double dilution method; assay type: functional; summary of the method: as §1
Staphylococcus aureus [7] = experiment: Antibacterial activity against multidrug-resistant Staphylococcus aureus 1199B after 24 hrs; assay type: functional
Staphylococcus aureus [8] = experiment: Antibacterial activity against multidrug-resistant Staphylococcus aureus XU212 after 24 hrs; assay type: functional; conditions: XU212, 24 h
Staphylococcus aureus [9] = experiment: Antibacterial activity against methicillin-resistant Staphylococcus aureus EMRSA15 after 24 hrs; assay type: functional; conditions: EMRSA15, 24 h
[10] = Thermal stability of the compound at 2 ug/ml at 65 degC after 6 hrs by UHPLC-ESI-MS/MS analysis; assay type: physicochemical
Summary of the method: (§2)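 Sample held at 25 °C 0 h, 37 °C 6 h or 65 °C 6 h, then 5 µL injected on UHPLC coupled to ESI-QTOF MS/MS at 0.4 mL/min; sample 2 µg/mL with mobile phase A 10% acetonitrile (ampicillin sodium) or 1 µg/mL with 35% acetonitrile (test compound); residual parent compound monitored.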

[11] = Thermal stability of the compound at 2 ug/ml at 37 degC after 6 hrs by UHPLC-ESI-MS/MS analysis; assay type: physicochemical; summary of the method: as §2
Staphylococcus aureus [12] = experiment: Antibacterial activity against Staphylococcus aureus after 18 hrs; assay type: functional
Ralstonia solanacearum [13] = experiment: Bactericidal activity against Ralstonia solanacearum CGMCC 1.12711 assessed as cell wall disintegration at 0.5 MIC after 1 hr by scanning electron microscopy analysis; assay type: functional, organism-based
[14] = Thermal stability of the compound at 1 ug/ml at 37 degC after 6 hrs by UHPLC-ESI-MS/MS analysis; assay type: physicochemical; summary of the method: as §2
Ralstonia solanacearum [15] = experiment: Protection against Ralstonia solanacearum-induced infection in eggplant leaf at 8 ug/ml after 3 days relative to control; assay type: functional
[16] = Thermal stability of the compound at 1 ug/ml at 65 degC after 6 hrs by UHPLC-ESI-MS/MS analysis; assay type: physicochemical; summary of the method: as §2
Staphylococcus aureus [17] = experiment: Bactericidal activity against methicillin-resistant Staphylococcus aureus ATCC 43300 assessed as cell wall disintegration at 0.5 MIC after 1 hr by scanning electron microscopy analysis; assay type: functional, organism-based
Ralstonia solanacearum [18] = experiment: Bactericidal activity against Ralstonia solanacearum CGMCC 1.12711 assessed as cell shrinkage at 0.5 MIC after 1 hr by scanning electron microscopy analysis; assay type: functional, organism-based
Staphylococcus aureus [19] = experiment: Bactericidal activity against methicillin-resistant Staphylococcus aureus ATCC 43300 assessed as cell shrinkage at 0.5 MIC after 1 hr by scanning electron microscopy analysis; assay type: functional, organism-based

| Structure (SMILES) | MIC (Staphylococcus aureus [2]) [µM] | viability at 8 ug/ml [3] [%] | viability at 8 ug/ml [4] [%] | MIC (Bacillus subtilis) [µM] | MIC (Bacillus cereus) [µM] | MIC (Ralstonia solanacearum [5]) [µM] | MIC (Escherichia coli) [µM] | MIC (Staphylococcus aureus [6]) [µM] | also measured |
| --- | --- | --- | --- | --- | --- | --- | --- | --- | --- |
| Cc1ccc2[nH]c3c[n+](C)ccc3c2c1.[I-] | – | – | – | – | – | – | – | – | MIC (Staphylococcus aureus [1]): 4 mg/L |
| FC(F)(F)c1ccc(C[n+]2ccc3c([nH]c4ccccc43)c2-c2ccco2)cc1 | 25 | 87.1 | 76.2 | 25 | 50 | 25 | 50 | 25 | – |
| O=c1ccc2nccc3c4ccccc4n1c23 [CANTHIN-6-ONE] | – | – | – | – | – | – | – | – | MIC (Staphylococcus aureus [7]): 8 to 64 mg/L (≈ 36.3 to 291 µM); MIC (Staphylococcus aureus [8]): 8 to 64 mg/L (≈ 36.3 to 291 µM); MIC (Staphylococcus aureus [9]): 8 to 64 mg/L (≈ 36.3 to 291 µM) |
| CC1(C)S[C@@H]2[C@H](NC(=O)[C@H](N)c3ccccc3)C(=O)N2[C@H]1C(=O)[O-].[Na+] [AMPICILLIN SODIUM] | 3.12 | – | – | 1.56 | 200 | 3.12 | 3.12 | 50 | Stability [10]: Unstable; Stability [11]: Unstable |
| FC(F)(F)c1ccc(C[n+]2ccc3c([nH]c4ccccc43)c2-c2ccc3c(c2)OCO3)cc1 | 25 | 96.3 | 85.7 | 25 | 50 | 25 | 100 | 25 | – |
| Cc1nccc2c1[nH]c1ccccc12 [HARMAN] | – | – | – | – | – | – | – | – | MIC (Staphylococcus aureus [12]): 1000 mg/L (≈ 5490 µM) |
| COc1ccc2[nH]c3c(-c4ccc5c(c4)OCO5)[n+](Cc4ccc(C(F)(F)F)cc4)ccc3c2c1.[Br-] | 25 | 103 | 84.6 | 25 | 25 | 25 | 50 | 12.5 | Activity (Ralstonia solanacearum [13]): Active; Stability [14]: Stable; Activity (Ralstonia solanacearum [15]): 81.3%; Stability [16]: Stable; Activity (Staphylococcus aureus [17]): Active; Activity (Ralstonia solanacearum [18]): Active; Activity (Staphylococcus aureus [19]): Active |
